Measured values from ChEMBL document CHEMBL1138493, “Synthesis and modeling of new benzofuranone histone deacetylase inhibitors that stimulate tumor suppressor gene expression” (J Med Chem, 2009).
Active and inactive are the calls of the source. The rule behind the calls is not given here.

Legend:
NCI-H661 [1] = assay: Increase in semaphoring 3F mRNA expression in human NCI-H661 cells at 300 nM by qRT-PCR relative to control; type: functional
NCI-H661 [2] = assay: Increase in E-cadherin mRNA expression in human NCI-H661 cells at 300 nM by qRT-PCR relative to control; type: functional
NCI-H661 [3] = assay: Antiproliferative activity against human NCI-H661 cells after 48 hrs by XTT assay; type: functional, cell-based; details: NCI-H661, 48 h
[4] = target: Histone deacetylase (Homo sapiens) (UniProt Q13547+O15379+Q9UBN7+Q92769+Q9UQL6+Q8WUI4+Q9BY41+Q96DB2+P56524+Q9UKV0+Q969S8); assay: Inhibition of HDAC in human NCI-H661 cells assessed as induction of histone H4 acetylation at 3 uM after 6 hrs by Western blot analysis; type: cell-based
Method in brief: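 NCI-H661 cells exposed to compound for 6 h, then lysed and probed by Western blot for acetylated histone H4, with tubulin acetylation blotted alongside. Blots shown are representative of three independent experiments.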

## CC(/C=C/C(=O)NO)=C\[C@@H](C)C(=O)c1ccc(N(C)C)cc1 [TRICHOSTATIN]
NCI-H661 [1]
  fold change (FC): 4
NCI-H661 [2]
  fold change (FC): 50
NCI-H661 [3]
  IC50: 100 nM

## CC(/C=C/C(=O)NO)=C\C1(C)Oc2ccccc2C1=O (centres undefined)
[4]
  Activity: Active
